# Screens deposited in PubChem by several laboratories.
# Ec RNAP inh = Escherichia coli RNA polymerase inhibition. E. coli RNA polymerase, fluorescence transcription assay. inhibition, %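 (tested at 10 µM)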. hit rate 0.2% among 62,000. P0A8V2; in the data active means inhibition above about 20%;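 further: 0% = enzyme without compound and 100% = no enzyme blank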
# 5HT1a ag = 5-HT1a (human) receptor agonism | P08908 | CHO 5-HT1a Ga15 NFAT-bla reporter, FRET ratio; 0% basal, 100% maximal reference agonist | activation, % at 10 µM | hit rate 0.56% among 65,000 | AID 567;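 active means activation above the screen-wide mean activation plus 3 SD, cut at about 19% in these data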;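 further: 0% = DMSO wells and 100% = 5-CT at EC100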
# 5-HT1A blocker = 5-HT1a (human) receptor antagonism | P08908 | AID 612 | hit rate 0.68% among 62,000 | CHO 5-HT1a Ga15 NFAT-bla reporter, antagonist mode | inhibition, % at 10 µM;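 active means inhibition above the mean of all tested compounds plus 3 SD, cut at about 43% in these data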;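 further: receptor stimulated by 5-CT agonist at 100 nM near EC80; beta-lactamase reporter measured by ratiometric fluorescence of a cleavable substrate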
# HTR1E antagonist = blocks the human 5-HT1E serotonin receptor. P28566. CHO 5-HT1E Ga15 NFAT-bla reporter, FRET, antagonist. inhibition, % at 6 µM. hit rate 0.99% among 65,000. AID 571;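 active means inhibition above a set limit, the mean inhibition across every tested compound plus 3 SD, cut at about 29% in these data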;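 further: signal is the 460 over 535 nm emission ratio of beta-lactamase substrate; 0% = agonist plus DMSO wells and 100% = wells without agonist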
# Target sequence (P28566 whole entry, looked up): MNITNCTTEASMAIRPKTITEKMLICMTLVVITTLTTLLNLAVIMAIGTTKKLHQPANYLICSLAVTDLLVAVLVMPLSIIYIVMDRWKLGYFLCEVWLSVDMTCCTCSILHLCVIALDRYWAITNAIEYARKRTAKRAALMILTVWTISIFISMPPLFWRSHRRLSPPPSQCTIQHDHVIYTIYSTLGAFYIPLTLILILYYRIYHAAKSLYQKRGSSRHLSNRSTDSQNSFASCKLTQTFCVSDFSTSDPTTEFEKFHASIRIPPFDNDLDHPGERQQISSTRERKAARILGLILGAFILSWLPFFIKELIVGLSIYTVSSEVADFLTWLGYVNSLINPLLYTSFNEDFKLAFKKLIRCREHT
# S1P3 agonist = S1P3 (human) receptor agonism; Q99500; S1P3 NFAT-BLA reporter cells, FRET ratio; relative to 1 µM S1P, basal subtracted; activation, % at 4.5 µM; hit rate 0.1% among 60,000;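 active means activation above the screen-wide mean plus 3 SD, cut at about 4.5% in these data, passing the limit was not always enough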
#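 Assay system: CHO cells stably expressing human S1P3, Gα16 and NFAT-β-lactamase reporter. Timing: overnight plating, 4 h compound 37 °C, 2 h substrate RT. Signal: β-lactamase FRET emission ratio 460/535 nm. Measure: percent activation versus median 1 µM S1P response, basal-subtracted, per plate. Repeats: primary screen single test, confirmation screen in triplicate.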
# 5HT1E ag = 5-HT1E (human) receptor agonism; hit rate 0.69% among 65,000; CHO 5-HT1E Ga15 NFAT-bla reporter, FRET; 0% DMSO wells, 100% control agonist wells; activation, % at 6 µM; AID 574;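 active means activation above a set limit, the screen-wide mean activation plus 3 SD, cut at about 8.5% in these data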;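 further: 100% = positive control agonist at 1 µM giving full maximal response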
# An asterisk follows results filed as active; nt = no result shown. A selection: hits, their analogues and other compounds. The true share with any hit is near 2.6%.
SMILES,Ec RNAP inh,5HT1a ag,5-HT1A blocker,HTR1E antagonist,S1P3 agonist,5HT1E ag
Cc1ccc(-n2c(SCc3cn4ccsc4n3)nc3ccccc3c2=O)cc1,-4.1,3.2,16.8,43.5*,1.0,0.2
c1ccc(-n2cnnc2SCc2cn3ccsc3n2)cc1,11.5,1.2,0.0,3.5,-0.8,0.5
N#CCCCSc1nnnn1-c1cccc(Cl)c1,2.9,-0.4,-2.2,5.1,-0.4,-0.7
N#CCCS(=O)(=O)c1nnnn1-c1ccccc1,1.3,0.5,86.7*,79.4*,-1.0,-1.4
O=C(C1CCN(Cc2ccc(OCc3ccccc3)cc2)CC1)N1CCCC1,2.9,-1.1,8.0,-10.9,-1.0,11.1*
CC(=O)Nc1ccc(CN2CCN(c3cccc(C(F)(F)F)c3)CC2)cc1,-2.5,9.1,9.5,3.5,-1.9,22.8*
CCOC(=O)N1CCC(NC(=O)C2CCN(c3nc(-c4ccc(OC)cc4)no3)CC2)CC1,1.2,-0.8,2.9,-6.6,nt,-1.1
Nc1ccc(CN2CCN(c3ccc4ccccc4n3)CC2)cc1,5.5,-1.2,11.2,1.4,-0.4,13.6*
CC(CP(=O)(O)O)NC(=O)Cc1ccccc1 (centres undefined),-0.5,-1.4,10.3,4.8,-1.0,0.5
CCN(CC)S(=O)(=O)c1ccc(N2CCCC2)c(C(=O)OCC(=O)/C(C#N)=C(\C)N)c1,2.9,-1.4,9.6,4.7,1.2,-1.5
CC(NC(=O)CCC(=O)NC(C)C1COc2ccccc2O1)C1COc2ccccc2O1 (centres undefined),9.0,0.1,-0.3,-9.1,1.4,1.0
CN(C)S(=O)(=O)N1CCN(C(=O)N(c2ccccc2)c2ccccc2)CC1,-1.7,-4.0,-2.2,-5.2,-0.4,0.4
CCCCc1nc(SCC(=O)Nc2ccc(S(N)(=O)=O)cc2)n[nH]1,4.6,-1.3,-5.1,-0.1,1.7,13.9*
COc1ccc2c(c1)c1nnc(SC)nc1n2C,2.6,1.6,4.1,12.9,0.8,17.1*
CCCc1ccc(Oc2c(-c3ccc(O)c(C)c3O)n[nH]c2C)cc1,1.1,-3.4,55.9*,0.2,-2.4,-0.9
Cc1ccc(C(=O)NCc2ccc3c(c2)OCO3)cc1N1CCCC1=O,-12.1,-4.5,1.9,9.4,-0.9,0.5
c1ccc2c(c1)CCN2CCN1CCc2ccccc21,9.6,-1.2,9.3,9.3,-0.4,-0.9
Cc1nn(-c2ccccc2)c2sc(C(=O)N3CCOCC3)cc12,1.4,0.6,7.9,36.2*,-0.3,0.7
Cc1cc(C(=O)Nc2sc3c(c2C#N)CCCC3)no1,9.4,-1.5,20.5,0.6,0.2,-0.2
COc1ccc(CNC(C)C2COc3ccccc3O2)c(OC)c1 (centres undefined),-1.6,-4.1,11.5,-1.2,-0.2,13.1*
CC(=O)c1cc2c(cc1NC(=O)CN1CCN(c3cccc(C(F)(F)F)c3)CC1)OCO2,5.9,-0.8,-5.7,-8.2,nt,1.0
COc1cc2c(cc1OC)C(COc1ccc3c(C)cc(=O)oc3c1)N(C(=O)c1ccco1)CC2 (centres undefined),-3.2,2.4,5.8,29.7*,nt,-0.5
CCOC(=O)c1cnc(-n2nc(C)cc2C)nc1NC1CCCCC1,7.4,-0.2,47.9*,11.0,-1.8,0.1
O=C1CC(c2ccccc2)n2nc(NC(=O)c3cccs3)nc2N1 (centres undefined),1.4,-2.8,14.5,-1.1,-1.8,-0.5
O=C(Oc1ccccc1)c1ccc(-n2cnnn2)cc1,4.2,-3.4,1.8,-2.6,-1.2,0.4
SMILES,Ec RNAP inh,5HT1a ag,5-HT1A blocker,HTR1E antagonist,S1P3 agonist,5HT1E ag
COc1ccccc1-n1cnc2cc(NCc3ccco3)ccc21,5.3,-0.1,28.6,33.9*,-1.1,-1.6
COc1cc2c(cc1OC)CN(Cc1ccc(OC)c(C)c1OC)CC2,nt,1.1,41.1,11.8,-1.8,-2.5
COc1ccc(O)c(-c2cc(-c3cccs3)[nH]n2)c1,1.6,-1.5,51.0*,7.6,-1.7,-1.6
CCOC(=O)C1CCCN(C(=O)c2cnn3c(C(F)F)cc(-c4ccc(C)cc4)nc23)C1 (centres undefined),5.1,0.8,46.7*,-7.7,-1.3,3.2
O=c1[nH]nc(Sc2ncnc3sccc23)n1CCc1ccccc1,0.2,21.9*,32.7,27.3,-0.9,-0.9
C=C(C)c1nc(N)nc(N)n1,5.0,31.7*,11.6,2.1,0.5,-0.1
CCN1C(=O)c2cccc3c(NC(=O)c4ccc(S(=O)(=O)N(C)C)cc4)ccc1c23,6.6,88.0*,-6.3,1.9,-0.9,-0.1
c1ccc(Cn2nnc3c(Nc4ccc5c(c4)OCO5)nc(C4CC4)nc32)cc1,-4.8,22.1*,19.6,-0.1,-1.3,2.4
COc1ccc(C(=O)/C=C(\N)C(F)(F)F)c(O)c1,-7.0,1.8,-15.6,-5.7,-0.8,1.2
CCN1CCn2c1nc(N1CCCCC1)nc2=O,5.3,0.9,7.3,-8.7,-0.7,9.4*
COCCNCC(=O)C12CC3CC(CC(C3)C1)C2,11.2,-0.6,-14.9,-6.7,-0.7,-0.3
Cc1c(C(=O)Nc2ccc3oc(-c4cccnc4)nc3c2)oc2ccccc12,nt,2.4,-16.4,25.8,0.0,-0.1
O=c1cc(O)nc2n1CCCS2,nt,0.6,nt,-9.6,0.5,0.3
COc1ccc(N2CCN(C(c3cccc(OC)c3OC)c3nnnn3C3CCCC3)CC2)cc1 (centres undefined),-16.6,-0.5,43.6*,4.2,0.0,0.1
O=C(O)CCc1nc(-c2ccccc2Cl)no1,-1.4,-4.3,-2.3,1.2,-1.0,0.1
Cc1nnc2n1N=CC=C(c1ccccc1)S2,1.6,0.4,9.3,30.4*,-0.7,-0.2
Cc1cc(C)n(-c2nc(SCC(=O)NCC3CCCO3)c3c4c(sc3n2)CCCC4)n1 (centres undefined),-3.6,-2.6,23.0,15.3,-1.6,-1.3
COC(=O)CNc1nc(C2CC2)nc2c1nnn2Cc1ccccc1Cl,8.3,-2.2,5.0,11.4,-1.8,-0.1
C=C(C)C1Cc2nc(N)nc(C)c2C1 (centres undefined),5.4,2.7,-2.6,-6.1,0.2,-0.3
Cc1cc(C)n(-c2nc(NCC3CCCO3)c3c4c(sc3n2)COC(C)(C)C4)n1 (centres undefined),-4.8,-0.9,-2.2,1.5,2.9,0.3
Cc1cc(C)n(-c2nc(NCCO)c3c4c(sc3n2)CCCC4)n1,-5.4,44.8*,-19.3,-12.4,27.9*,0.3
O=C(Nc1ccc2oc(-c3ccccc3Cl)nc2c1)c1cncc(Br)c1,7.0,64.3*,-7.6,2.1,-0.2,-0.4
CCOc1cc(S(=O)(=O)NCc2ccccn2)c(C)cc1C,9.8,53.5*,2.5,4.6,-1.0,0.0
COC(=O)c1nnn(-c2nonc2N)c1CSc1ccc(Cl)cc1,10.6,-1.5,15.4,29.7*,-0.5,-1.1
O=C(Nc1nc(-c2cc(Cl)sc2Cl)cs1)c1cccs1,6.8,279.4*,49.1*,-1.2,-0.2,1.1
CCN(CC)c1nc2n(c(=O)n1)CCN2CC,6.8,-0.2,-5.2,-5.7,-0.4,0.1
